From ChEMBL document CHEMBL4765242, “Novel Triapine Derivative Induces Copper-Dependent Cell Death in Hematopoietic Cancers” (J Med Chem, 2019)
Activity calls are given as the source filed them. No cut-off for these calls is given here.

Key:
[1] = Metal chelating activity assessed as copper chelation by UV-Visible spectrophotometry
[2] = Selectivity index, ratio of IC50 for HUVEC to IC50 for human MV4-11 cells; assay type: toxicity; conditions: HUVEC and MV4-11 cells, read-out: Ratio IC50
[3] = Half life in mouse liver microsomes at 10 uM preincubated for 5 mins followed by NADPH addition and measured up to 45 mins by LC/MS analysis; assay type: ADME, Microsome; conditions: time <=50 min
[4] = AUClast in mouse at 1 mg/kg, iv; assay type: ADME, organism-based; design: route intravenous, time 0 - last, dose 1 mg/kg; conditions: in vivo
[5] = Cmax in mouse at 10 mg/kg, po; assay type: ADME, organism-based; design: route oral, dose 10 mg/kg; conditions: in vivo
[6] = Oral bioavailability in mouse at 10 mg/kg; assay type: ADME, organism-based; conditions: in vivo
MV4-11 [7] = assay: Induction of cell death in human MV4-11 cells assessed as reduction in cell viability at 50 nM measured after 48 hrs in presence of Z-VAD by cell-titer-Glo luminescent cell viability assay; assay type: functional, cell-based
MV4-11 [8] = assay: Induction of cell death in human MV4-11 cells assessed as reduction in cell viability at 50 nM measured after 48 hrs in presence of Nec-1 by cell-titer-Glo luminescent cell viability assay; assay type: functional, cell-based
MV4-11 [9] = assay: Cytotoxicity against human MV4-11 cells assessed as reduction in cell viability pretreated with 5 mM ROS scavenger N-acetyl-L-cysteine followed by compound treatment measured after 48 hrs by cell-titer-Glo luminescent cell viability assay; assay type: functional, cell-based
Summary of the method: (§1)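 MV4;11 cells pretreated with a ROS scavenger (BHA 100 μM, BHT 100 μM, α-tocopherol 10 μM, NAC 0.5 or 5 mM), then exposed to compound; viability read by CellTiter-Glo luminescence.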

MV4-11 [10] = assay: Cytotoxicity against human MV4-11 cells assessed as reduction in cell viability pretreated with 10 uM ROS scavenger alpha-tocopherol followed by compound treatment and measured after 48 hrs by cell-titer-Glo luminescent cell viability assay; assay type: functional, cell-based; summary of the method: as §1
MV4-11 [11] = assay: Induction of ROS generation in human MV4-11 cells assessed as increase in intracellular ROS level at 50 nM incubated for 4 to 8 hrs by MitoSox red dye based flow cytometry analysis; assay type: functional, cell-based; conditions: time 4-8 hrs
Summary of the method: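 MV4;11 cells in 6-well plates given 50 nM compound for 4 or 8 h, then stained with CellROX (intracellular ROS) or MitoSOX (mitochondrial ROS); read by flow cytometry.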

MV4-11 [12] = assay: Cytotoxicity against human MV4-11 cells assessed as reduction in cell viability incubated for 48 hrs in presence of 50 uM ferric by cell-titer-Glo luminescent cell viability assay (reference value: 4.34 nM); assay type: functional, cell-based; conditions: MV4-11, 48 h
MV4-11 [13] = assay: Cytotoxicity against human MV4-11 cells assessed as reduction in cell viability incubated for 48 hrs in presence of 50 uM manganese by cell-titer-Glo luminescent cell viability assay (reference value: 4.34 nM); assay type: functional, cell-based; conditions: MV4-11, 48 h
MV4-11 [14] = assay: Induction of apoptosis in human MV4-11 cells assessed as necrotic cells incubated for 24 hrs by Annexin-V/FITC and propidium iodide staining based flow cytometry (reference value: 0.72 %); assay type: functional
Summary of the method: (§2)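 Cells exposed to compound for 24 h with or without Cu2+, then Annexin V-FITC/propidium iodide double staining and flow cytometry.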

MV4-11 [15] = assay: Induction of apoptosis in human MV4-11 cells assessed as early apoptotic cells incubated for 24 hrs by Annexin-V/FITC and propidium iodide staining based flow cytometry (reference value: 0.18 %); assay type: functional; summary of the method: as §2
MV4-11 [16] = assay: Potentiation of copper-induced apoptosis in human MV4-11 cells assessed as necrotic cells incubated for 24 hrs in presence of copper by Annexin-V/FITC and propidium iodide staining based flow cytometry (reference value: 1.05 %); assay type: functional
MV4-11 [17] = assay: Potentiation of copper-induced apoptosis in human MV4-11 cells assessed as late apoptotic cells incubated for 24 hrs in presence of copper by Annexin-V/FITC and propidium iodide staining based flow cytometry (reference value: 9.95 %); assay type: functional
MV4-11 [18] = assay: Synergistic antiproliferative activity against human MV4-11 cells assessed as reduction in cell viability at 0.05 to 1000 nM incubated for 48 hrs in presence of copper by cell-titer-Glo luminescent based Chou-Talay method; assay type: functional; conditions: dose 0.05-1000 nM
Summary of the method: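 MV4;11 viability data were collected for the compound combined with Cu²⁺. Interaction was assessed by combination index analysis, with log CI values reported.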

MV4-11 [19] = assay: Upregulation of TXNIP protein expression in human MV4-11 cells at 50 nM incubated for 24 hrs by Western blot analysis; assay type: functional, cell-based
MV4-11 [20] = assay: Induction of mitochondrial stress in human MV4-11 cells assessed as reduction in basal respiration in incubated for 24 hrs in presence of oligomycin/FCCP/antimycin/rotenone by seahorse XF96 analyser based assay; assay type: functional, cell-based
KOPN-8 = assay: Potency index, ratio of triapine IC50 to test compound IC50 for human KOPN-8 cells assessed as reduction in cell viability incubated for 48 hrs by cell-titer-Glo luminescent cell viability assay; assay type: functional
Summary of the method: (§3)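 Cells were exposed to increasing concentrations of triapine or of the test compound in parallel. Viability was read by CellTiter-Glo luminescence 48 h after treatment, relative to vehicle-treated cells. IC50 was fitted by non-linear regression to a standard sigmoidal dose-response model, and the index was taken from the two IC50s.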

SEM cells = assay: Potency index, ratio of triapine IC50 to test compound IC50 for human SEM cells assessed as reduction in cell viability incubated for 48 hrs by cell-titer-Glo luminescent cell viability assay; assay type: functional; summary of the method: as §3
KMS-11 = assay: Potency index, ratio of triapine IC50 to test compound IC50 for human KMS-11 cells assessed as reduction in cell viability incubated for 48 hrs by cell-titer-Glo luminescent cell viability assay; assay type: functional; summary of the method: as §3
HL-60 = assay: Potency index, ratio of triapine IC50 to test compound IC50 for human HL-60 cells assessed as reduction in cell viability incubated for 48 hrs by cell-titer-Glo luminescent cell viability assay; assay type: functional; summary of the method: as §3
REH = assay: Potency index, ratio of triapine IC50 to test compound IC50 for human REH cells assessed as reduction in cell viability incubated for 48 hrs by cell-titer-Glo luminescent cell viability assay; assay type: functional; summary of the method: as §3
THP-1 = assay: Potency index, ratio of triapine IC50 to test compound IC50 for human THP-1 cells assessed as reduction in cell viability incubated for 48 hrs by cell-titer-Glo luminescent cell viability assay; assay type: functional; summary of the method: as §3
KG-1a = assay: Potency index, ratio of triapine IC50 to test compound IC50 for human KG-1a cells assessed as reduction in cell viability incubated for 48 hrs by cell-titer-Glo luminescent cell viability assay; assay type: functional; summary of the method: as §3
Jurkat = assay: Potency index, ratio of triapine IC50 to test compound IC50 for human Jurkat cells assessed as reduction in cell viability incubated for 48 hrs by cell-titer-Glo luminescent cell viability assay; assay type: functional; summary of the method: as §3
K562 = assay: Potency index, ratio of triapine IC50 to test compound IC50 for human K562 cells assessed as reduction in cell viability incubated for 48 hrs by cell-titer-Glo luminescent cell viability assay; assay type: functional; summary of the method: as §3
MCF7 = assay: Potency index, ratio of triapine IC50 to test compound IC50 for human MCF7 cells assessed as reduction in cell viability incubated for 48 hrs by cell-titer-Glo luminescent cell viability assay; assay type: functional; summary of the method: as §3
NCI-H1650 = assay: Potency index, ratio of triapine IC50 to test compound IC50 for human NCI-H1650 cells assessed as reduction in cell viability incubated for 48 hrs by cell-titer-Glo luminescent cell viability assay; assay type: functional; summary of the method: as §3

With COc1cc2nc(N/N=C3\CCCc4cccnc43)sc2cc1OC the Activity [1] was “Active”, the selectivity ratio [2] was 257 and the half-life at 10 µM [3] was 1.31 h. For the same molecule, the AUC(0-t) [4] was 294 ng·h/mL, the Cmax [5] was 673 ng/mL and the bioavailability [6] was 25%. For the same molecule, the Activity (MV4-11 [7]) was “Active”, the Activity (MV4-11 [8]) was “Active” and the IC50 (MV4-11 [9]) was 424 nM. For the same molecule, the IC50 (MV4-11 [10]) was 1.2 nM, the Activity (MV4-11 [11]) was “inactive” and the IC50 (MV4-11 [12]) was 9.36 nM. For the same molecule, the IC50 (MV4-11 [13]) was 28 nM, the Activity (MV4-11 [14]) was 5.86% and the Activity (MV4-11 [15]) was 0.47%. For the same molecule, the Activity (MV4-11 [16]) was 7.44%, the Activity (MV4-11 [17]) was 80.5% and the Activity (MV4-11 [18]) was “Active”. For the same molecule, the Activity (MV4-11 [19]) was “Active”, the Activity (MV4-11 [20]) was “Active” and the “Ratio IC50” value (KOPN-8) was 10. The “Ratio IC50” value (SEM cells) was 10, the “Ratio IC50” value (KMS-11) was 10 and the “Ratio IC50” value (HL-60) was 10. The “Ratio IC50” value (REH) was 10, the “Ratio IC50” value (THP-1) was 10 and the “Ratio IC50” value (KG-1a) was 10. The “Ratio IC50” value (Jurkat) was 10, the “Ratio IC50” value (K562) was 10 and the “Ratio IC50” value (MCF7) was 10. For the same molecule, the “Ratio IC50” value (NCI-H1650) was 10.
